Compound activity as filed in PubChem BioAssay.
A selection: hits, their analogues and other compounds. The true share with any hit is near 5.8%.
WT yeast gro inh – growth inhibition of WT yeast, mitochondrial fusion screen; inhibition, % at 10 µM; mitochondrial fusion phenotypic screen, WT strain; hit rate 2.1% among 190,000; in the data active means inhibition above about 58%; tested in S. cerevisiae
KCC2 mod – modulators of human KCC2 chloride dependent transport; KCC2 cells, thallium flux FluoZin-2 fluorescence; AID 1456; Q9H2X9; B-score of Tl+ flux slope (higher = more flux/activation; lower = inhibition) at 10 µM; hit rate 2.2% among 190,000;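 active means thallium flux slope and its plate-corrected score both differing from the plate sample mean at a set confidence after two filtering rounds, in either direction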;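 further: slope of fluorescence scaled to starting intensity during 10 to 20 s after thallium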
14-3-3 Bad inh – disrupts binding of bovine 14-3-3 zeta to phospho-Bad peptide. TR-FRET 14-3-3zeta/Dy647-pBad peptide displacement, 1 h. inhibition, % at 21.7 µM. hit rate 0.71% among 220,000;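 active means inhibition above about 70%, limit read from the data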;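 further: 0% = full 14-3-3 plus peptide FRET controls and 100% = background without 14-3-3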
Target sequence (P63103 whole entry, looked up): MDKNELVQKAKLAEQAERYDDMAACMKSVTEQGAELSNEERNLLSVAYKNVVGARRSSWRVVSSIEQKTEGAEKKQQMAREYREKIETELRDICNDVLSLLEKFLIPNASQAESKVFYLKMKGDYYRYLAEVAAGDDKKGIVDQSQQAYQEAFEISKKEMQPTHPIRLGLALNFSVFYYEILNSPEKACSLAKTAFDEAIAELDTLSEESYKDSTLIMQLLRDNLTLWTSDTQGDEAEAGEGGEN
RBBP9 inhibitor – blocks human serine hydrolase RBBP9 | inhibition, % at 7.94 µM | AID 1515 | hit rate 0.2% among 220,000 | O75884 | recombinant RBBP9, FP-Rh probe fluorescence polarization;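 active means inhibition above the campaign mean of all tested compounds plus 3 SD, cut at about 14% in these data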;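 further: plate controls were DMSO wells with RBBP9 for no effect and wells lacking RBBP9 protein for full effect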
Target sequence (O75884 whole entry, looked up): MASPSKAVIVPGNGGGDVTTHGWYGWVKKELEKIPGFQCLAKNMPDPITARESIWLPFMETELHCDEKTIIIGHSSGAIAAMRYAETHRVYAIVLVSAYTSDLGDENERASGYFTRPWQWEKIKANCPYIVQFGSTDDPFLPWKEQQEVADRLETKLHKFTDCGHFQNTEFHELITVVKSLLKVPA
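Measured by – fluorescence polarization · Test system – RBBP9 protein · Input – 2.5 µM RBBP9 dispensing solution, before mixing · Measure – percent inhibition from mP, scaled between DMSO and no-protein wells · Benchmarks – DMSO-treated enzyme wells and wells lacking RBBP9 · Times – preincubation 30 min plus labeling 45 min at 25 °C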
ROMK primary – human ROMK K+ channel modulation, primary screen | Tet-inducible ROMK, thallium flux fluorescence; actives lie on both sides | B-score at 10 µM | hit rate 2% among 130,000;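 active means signal ratio slope over the read window, or its plate-corrected B-score, at least 3 SD from the plate mean, either direction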;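 further: B-score of the F/F0 ratio slope over 7 to 12 s after thallium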
p47phox inh – inhibitors of human p47phox binding. p47phox/p22phox peptide binding, fluorescence polarization, 2 h. P14598. inhibition, % at 24.7 µM. hit rate 0.53% among 220,000;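 active means inhibition above about 30%, limit read from the data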;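 further: 0% = p47phox with labelled peptide and 100% = labelled peptide alone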
RBBP9 confirm – human RBBP9 inhibition, confirmation; shares compounds with RBBP9 inhibitor; recombinant RBBP9, FP-Rh probe fluorescence polarization; inhibition, % at 7.94 µM; hit rate 36% among 410; AID 1537;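 active means inhibition above the hit cutoff derived for the primary screen, cut at about 15% in these data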;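 further: 0% = RBBP9 with DMSO and 100% = wells lacking RBBP9 protein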
* marks the source's active call; other numbers are inactive results; i = inactive; . = no result shown.

SMILES	WT yeast gro inh	KCC2 mod	14-3-3 Bad inh	RBBP9 inhibitor	ROMK primary	p47phox inh	RBBP9 confirm
Cc1nnc(SC(C)C#N)n1-c1ccccc1 (stereo not drawn)	-12.3	-0.111	-10.1	-6.6	-0.00807	-5.8	.
COc1ccc(/C=C/C(=O)Nc2ccccc2)cc1S(=O)(=O)N1CCOCC1	.	.	-6.5	36.8*	.	-7.7	3.5
CCOC(=O)c1cccc(NC(=O)Cn2c(CC(=O)N3CCCC3)nc3ccccc32)c1	30.2	0.851	-2.9	-0.4	0.0285	-6.9	.
COc1ccc(CCNC(=O)C(=O)NCc2ccc(Cl)cc2)cc1OC	-8.2	-0.451	-3.5	-5.8	0.0334	5.3	.
CCOC(=O)c1cn2nc(Oc3ccc(C#N)cc3)ccc2n1	.	0.569	-2.1	-6.0	0.444	1.9	.
CCOc1ccc(S(=O)(=O)Nc2cc(Sc3ncn[nH]3)c3oc(=O)sc3c2)cc1	-26.9	.	11.4	22.1*	-0.293	-10.8	20.1*
CCCCCc1ccc(OCCCC[n+]2cccc(C)c2)c(CCCCC)c1	84.7	0.783	-1.5	14.8*	-1.95	20.1	0.1
COC(=O)[C@@H]1C[C@H]2CC[C@H](O)C[C@H]2N1Cc1ccc(C)s1	.	0.511	-7.7	.	.	-6.8	.
CS(=O)(=O)N1CCC(C(=O)NCc2ccc(Cl)cc2)CC1	.	1	4.2	-2.6	0.41	-4.2	.
CCCOc1ccc(/C=N/NC(=O)CSc2ccccn2)cc1OC	.	.	-1.4	16.9*	.	5.3	9.4
COc1ccc(N/C=C2\CCc3ccccc3C2=O)cc1	55.6	-1.99	-4.2	18.0*	-1.77	-4.2	13.2
CCOC(=O)c1c(C)n(C)c2cc(Br)c(O)c(O)c12	.	0.091	-7.6	16.7*	.	-6.9	31.1*
COc1ccccc1N1CCN(CCOc2c(OC)cccc2OC)CC1	3.8	1.28	68.2	4.3	-0.000872	2.8	.
Cc1ccc(C(=O)C[n+]2cc(-c3ccc(C)cc3)n3c2CCCCC3)cc1	8.7	0.0141	16.5	21.4*	.	-5.4	2.8
C=CCNc1oc(/C=C/c2ccccc2)nc1C#N	20.5	.	-6.7	5.4	.	-15.4	.
FC(F)(F)c1ccc(-c2nnc(-c3ccccn3)c(-c3ccccn3)n2)nc1	.	-0.00518	-7.9	17.1*	.	-2.9	2.7
CCC[N+]1(CC#CC(O)(c2ccccc2)C2CCCCC2)CCCCC1 (stereo not drawn)	.	1.96	4.1	15.1*	-1.86	-14.8	39.2*
Cc1nn(-c2ccccc2)c2c1C(c1ccccc1)C(C#N)=C(N)O2 (stereo not drawn)	8.8	0.767	-3.4	16.4*	-2.89	-8.9	7.9
Cc1ccc(S(=O)(=O)N2CCN(C(=O)CSc3nc4ccccc4o3)C2)cc1	-9.9	-2.31	4.6	-2.9	.	-12.5	.
C#Cc1ccc([C@@H]2C=C(C(=O)N3CCN(Cc4ccc5c(c4)OCO5)CC3)O[C@H](OCCCCO)C2)cc1	5.5	0.0277	-3.4	-3.9	.	-9.4	.
COC(=O)COc1ccc2c(=O)c(-c3ccccc3OC)coc2c1	-5.6	-0.478	-9.8	19.1*	.	0.8	6.6
O=C(COC(=O)c1ccc(=O)[nH]c1)Nc1cccc(S(=O)(=O)N2CCOCC2)c1	.	.	58.4	-7.0	.	-3.8	.
COC(=O)c1cccc(NC(=O)c2cc3sccc3n2C)c1	0.6	2.37	49.5	-12.9	-0.634	-3.5	.
OCCN1CCN(Cc2cc(Cl)c3cccnc3c2O)CC1	-9.0	0.208	-14.5	3.3	-0.066	-13.0	.
CCOc1ccccc1NC(=O)CSc1nnc2ccc(-c3cccnc3)nn12	2.9	-0.254	-1.7	15.3*	-0.465	0.8	9.2
COc1ccccc1N1CCN(C(=O)CCCCCn2c(=O)[nH]c3ccsc3c2=O)CC1	-8.9	-0.877	-3.1	-5.8	0.143	-39.4	.
COc1ccc(C2C(C#N)=C(N)Oc3c2c(C)nn3-c2ccccc2)cc1Cn1nc(C)c([N+](=O)[O-])c1C (stereo not drawn)	20.9	0.0226	-2.1	18.2*	.	-4.3	5.3
CC(=O)Nc1cccc(-c2csc(NCc3ccccc3)n2)c1	19.2	-1.01	24.1	14.7*	0.753	.	1.0
Cc1nnc(Sc2cc(NCCCO)c([N+](=O)[O-])c3nonc23)s1	-5.8	-0.335	-3.7	21.8*	0.227	6.6	30.5*
CC(C)CCc1noc(CN2CCN(c3ccc(Cl)cn3)CC2)n1	31.5	0.00564	0.0	-8.9	-1.1	-0.8	.
